{"source": "paper PMC9278990", "about": "(Nature structural & molecular biology, 2021)", "key": {"[1]": {"tested_on": "FLCN–LDHA complex", "assay": "FLCN-LDHA complex disruption in HEK293", "assay_type": "cell-based, human", "conditions": "HEK293, exogenous addition, 6 h; n=3", "outline": "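HEK293 cells were given exogenous lactate or pyruvate for 6 h. Lysates underwent anti-FLCN IP (antibody 1 h, then protein G agarose 2 h, 4 °C), four washes in lysis buffer, Laemmli elution and immunoblotting alongside whole-cell extracts. Three independent experiments.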"}, "[2]": {"tested_on": "LDHA", "assay": "Fluorescence polarization anisotropy binding to LDHA", "design": "species or system human", "conditions": "rhodamine B-labeled peptide, pH 7.2, 30 min on ice, n = 3"}, "[3]": {"tested_on": "pTyr10-LDHA", "assay": "LDHA activity", "assay_type": "cell-based, human", "conditions": "rhodamine B-labeled peptides, pTyr10-LDHA normalized to NT; n=3", "outline": "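HEK293 cells were treated with 1 μM rhodamine B-labeled peptides for 2 h. Whole-cell lysates were immunoblotted for pTyr10-LDHA, and band density was expressed as fold change versus untreated cells. n = 3.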"}, "[4]": {"tested_on": "dimeric LDHA", "assay": "LDHA activity, predominantly dimeric LDHA", "assay_type": "biochemical, human", "conditions": "LDHA 10 ng/μl (predominantly dimeric), increasing amounts of FLCN protein or FLCN-10; n=3"}, "[5]": {"tested_on": "LDHA", "assay": "LDHA kinetics and inhibition assay", "assay_type": "biochemical, human", "conditions": "n = 3; for potency as compared to LDHA inhibitor FX11: 2 nM FLCN or 100 nM FLCN-10 versus 60 μM FX11, pH 7.0, 2 mM pyruvate; for mode of LDHA inhibition: 50 mM Tris-HCl pH 7.0, 2 mM pyruvate, varied NADH, 2 nM FLCN or 100 nM FLCN-10", "outline": "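Reactions contained 50 mM Tris-HCl pH 7.0, 2 mM pyruvate and varied NADH, with test protein (2 nM), test peptide (100 nM) or reference inhibitor FX11 (60 μM). Triplicates, ≥2 independent assays. IC50 came from curve fitting; Ki came from Lineweaver–Burk analysis and IC50-to-Ki conversion.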"}, "[6]": {"tested_on": "UOK257 cells", "assay": "Extracellular acidification rate", "assay_type": "cell-based, human", "conditions": "n = 8", "outline": "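UOK257 cells were transfected at 50% confluency in 100-mm dishes (24 h), or left untransfected for peptide treatment. Cells were seeded at 1 × 10^5 per well 24 h before assay and treated immediately before measurement (peptide, 2 h). ECAR was read by Seahorse XF glycolytic stress test. Transfection n = 8, peptide n = 4 independent samples.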"}, "[7]": {"tested_on": "LDHA", "assay": "Cibacron Blue-agarose pulldown of LDHA", "assay_type": "binding, human", "conditions": "HEK293 cells overexpressing FLCN; Cibacron blue agarose 1 h at 4 °C; n=3", "outline": "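Lysates of HEK293 cells expressing empty vector or FLCN-FLAG were incubated with Cibacron Blue agarose for 1 h at 4 °C. LDHA was immunoblotted and the pulldown:input ratio was normalized to vector.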"}, "[8]": {"tested_on": "LDHA/LDHB chimeric constructs", "assay": "Co-IP of FLCN with LDHA/LDHB chimeric constructs", "assay_type": "binding, human", "conditions": "HEK293, co-IP"}, "[9]": {"tested_on": "LDHA", "assay": "Native PAGE of LDHA oligomers", "design": "species or system human", "outline": "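HEK293 cells were transiently transfected with pcDNA3 constructs (TransIT-2020) for 24 h and lysed. Lysates were mixed with non-denaturing loading buffer (250 mM Tris-HCl pH 6.8, 30% glycerol, 0.05% bromophenol blue; 5× stock) for 5 min at room temperature. Samples were resolved on Tris-HCl gels in native running buffer (25 mM Tris, 192 mM glycine).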"}, "[10]": {"tested_on": "ccRCC cells", "assay": "Apoptosis in ccRCC cells on FLCN overexpression", "assay_type": "cell-based, human", "conditions": "786-O, Caki-1 and Caki-2, FLAG-tagged FLCN, immunoblot"}, "[11]": {"tested_on": "LDHA", "assay": "Co-immunoprecipitation of FLCN with LDHA", "assay_type": "binding, human", "conditions": "expressed in HEK293 cells, FLAG IP, immunoblot", "outline": "(§1)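 Lysates came from transfected HEK293 cells (24 h post-transfection) or, for endogenous FLCN IP, from LDHA or LDHB knockout HAP1 cells. Capture used anti-FLAG or anti-HA agarose (2 h, 4 °C) or anti-LDHA/anti-FLCN antibody (1 h) followed by protein G agarose (2 h, 4 °C). Beads were washed four times in NP40 lysis buffer, eluted in Laemmli buffer and immunoblotted.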"}, "[12]": {"tested_on": "LDHB", "assay": "Co-immunoprecipitation of FLCN with LDHB", "assay_type": "binding, human", "conditions": "HEK293 cells, LDHB-FLAG IP; HAP1 cells", "outline": "as §1"}, "[13]": {"tested_on": "LDH", "conditions": "UOK257 lysates, 2 μg plasmid; n = 3"}, "[14]": {"conditions": "overexpression of FLCN in HEK293, native PAGE"}}, "note": "“Also recorded” adds a separate entry of the source. No end group written: not given here.", "data": [{"compound": "CC(O)C(=O)O", "note": "(centres unmarked) [lactate]", "values": [{"measurement": "effect on FLCN–LDHA complex", "setting": "[1]", "value": "much milder effect on dissociation of LDHA from FLCN"}]}, {"compound": "CC(=O)C(=O)O", "note": "[pyruvate]", "values": [{"measurement": "effect on FLCN–LDHA complex", "setting": "[1]", "value": "disruption of the FLCN–LDHA complex"}]}, {"compound": "FLCN-1: peptide derived from aa 220–230 of FLCN (QRMNTAFTPFL; also: rhodamine B label (position not given here))", "values": [{"measurement": "binding to LDHA (in words)", "setting": "[2]", "value": "bound tightly to LDHA"}, {"measurement": "LDHA activity in HEK293 cells", "setting": "[3]", "value": "effectively reduced LDHA activity"}]}, {"compound": "FLCN-10: decapeptide derived from the FLCN loop region; aa 219–228 (AQRMNTAFTP; also: rhodamine B label (position not given here))", "values": [{"measurement": "binding to LDHA (in words)", "setting": "[2]", "value": "greatly enhanced binding"}, {"measurement": "inhibition of dimeric LDHA", "setting": "[4]", "value": "effectively inhibit dimeric"}, {"measurement": "potency as compared to LDHA inhibitor FX11", "setting": "[5]", "value": "greatly improved potency"}, {"measurement": "mode of LDHA inhibition", "setting": "[5]", "value": "uncompetitively inhibits LDHA"}]}, {"compound": "folliculin [FLCN]", "values": [{"measurement": "ECAR, transfection of 2 μg plasmid", "setting": "[6]; UOK257, 2 μg transfection", "value": "little effect"}, {"measurement": "ECAR, transfection of 8 μg plasmid", "setting": "[6]; UOK257, 8 μg transfection", "value": "reduced ECAR to a similar level as the FLCN-replaced control cell line"}, {"measurement": "LDHA binding to Cib-agarose", "setting": "[7]", "value": "greatly diminished"}, {"measurement": "binding to LDHA with both domains (NC) replaced by LDHB", "setting": "[8]; NC chimeric construct", "value": "completely abrogated FLCN interaction"}, {"measurement": "binding to LDHA with LDHB N domain or C domain individually", "setting": "[8]; chimeric constructs (first 22 / last 38 amino acids swapped)", "value": "preserved binding"}, {"measurement": "inhibition of dimeric LDHA", "setting": "[4]", "value": "effectively inhibit dimeric"}, {"measurement": "preference for LDHA oligomeric state", "setting": "[9]; dimer compared to tetramer", "value": "prefers binding to the less active LDHA dimer"}, {"measurement": "effect on large oligomeric complexes of LDHA", "setting": "[9]; [14]", "value": "decrease in large oligomeric complexes of LDHA"}, {"measurement": "formation of dimeric LDHA species (70 kDa)", "setting": "[9]; [14]", "value": "induces formation of a dimeric LDHA species"}, {"measurement": "apoptosis in ccRCC on overexpression", "setting": "[10]", "value": "induced apoptosis in ccRCC cells"}, {"measurement": "binding to LDHA (co-IP)", "setting": "[11]", "value": "specifically bound to LDHA"}, {"measurement": "binding to LDHB (co-IP)", "setting": "[12]", "value": "no interaction with LDHB was detected"}, {"measurement": "potency as compared to LDHA inhibitor FX11", "setting": "[5]", "value": "greatly improved potency"}, {"measurement": "mode of LDHA inhibition", "setting": "[5]", "value": "uncompetitively inhibits LDHA; also recorded: uncompetitive inhibitor of LDHA"}, {"measurement": "LDH activity after transfection of 2 μg", "setting": "[13]", "value": "~ 77%"}]}]}
